Measurements published in ChEMBL document CHEMBL3352761, “Synthesis, antitumor activity, and mechanism of action of benzo[b]chromeno[6,5-g][1,8]naphthyridin-7-one analogs of acronycine” (J Med Chem, 2014).
The source made the active and inactive calls. No cut-off for these calls is given here.

How the values were obtained:
[1] = Induction of 117-bp DNA (unknown origin) alkylation assessed as incubation time required to obtain half of maximum of covalent drug/DNA complex at 50 uM incubated for 5 mins to 24 hrs by gel shift assay
Summary of the method: (§1)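 117-bp pBS EcoRI/PvuII fragment, 32P-end-labelled at EcoRI site, gel-purified; incubated with 50 μM drug in 1 mM Na cacodylate pH 7.0, dark, room temperature, 5 min to 24 h; 6% native polyacrylamide gel in TBE pH 8.3, ~5 h at 300 V; phosphorimaging of shifted band; T1/2 = time to half-maximal gel shift from quantification plots; nd if no maximum reached.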

[2] = Induction of 117-bp DNA (unknown origin) alkylation assessed as incubation time required to obtain maximum of covalent drug/DNA complex incubated for 5 mins to 24 hrs by gel shift assay
[3] = Induction of 117-bp DNA (unknown origin) alkylation assessed as incubation time required to obtain half of maximum of covalent drug/DNA complex incubated for 5 mins to 24 hrs by gel shift assay; summary of the method: as §1
[4] = Cytotoxicity against human KB-3-1 cells after 96 hrs by MTT assay; type: functional, cell-based; details: KB 3-1, 96 h
L1210 [5] = assay: Cytotoxicity against mouse L1210 cells after 48 hrs by MTT assay; type: functional, cell-based; details: L1210, 48 h
L1210 [6] = assay: Induction of cell cycle arrest in mouse L1210 cells assessed as accumulation at S phase at 5 uM incubated for 21 hrs by propidium iodide staining based flow cytometry (reference value: 32%); type: functional
[7] = Induction of 117-bp DNA (unknown origin) alkylation incubated for 5 mins to 24 hrs by gel shift assay
Summary of the method: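 117-bp pBS plasmid fragment (EcoRI/PvuII cut), 32P-labelled at EcoRI end, gel-purified. Incubated with drug (rising concentrations up to 50 μM, or fixed 50 μM for kinetics) in 1 mM Na cacodylate pH 7.0, dark, room temperature. Covalent complex seen as shifted band on native 6% PAGE in TBE, phosphorimaging; T1/2 taken as time to half-maximal shift.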

MC-38 = assay: Antitumor activity against mouse C38 cells xenografted in mouse assessed as inhibition of tumor growth at 4 mg/kg, iv administered on day 12 and 24; type: functional
L1210 [8] = assay: Induction of cell cycle arrest in mouse L1210 cells assessed as accumulation at S phase at 10 uM incubated for 21 hrs by propidium iodide staining based flow cytometry (reference value: 32%); type: functional
[9] = Induction of 117-bp DNA (unknown origin) alkylation at 50 uM incubated for 24 hrs by gel shift assay
Summary of the method: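 Labelled 117-bp DNA fragment incubated with drug at increasing concentrations up to 50 μM in 1 mM Na cacodylate pH 7.0, dark, room temperature, 2 or 24 h; native polyacrylamide electrophoresis; bound/free ratio quantified relative to a 50 μM reference alkylator control; scored strong, weak (no plateau by 24 h) or none.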

L1210 [10] = assay: Induction of cell cycle arrest in mouse L1210 cells assessed as accumulation at S phase at 2.5 uM incubated for 21 hrs by propidium iodide staining based flow cytometry (reference value: 32%); type: functional

COc1cc2c(c3c1c(=O)c1cc4ccccc4nc1n3C)[C@@H](O)[C@@H](OC(=O)/C=C/c1ccc(C(F)(F)F)cc1)C(C)(C)O2 (racemic)
T1/2 [1]: 2 h | Tmax [2]: 8 h | T1/2 [3]: 120 min | IC50 [4]: 13 nM | IC50 (L1210 [5]): 0.09 µM | Activity (L1210 [6]): 69% | Activity [7]: Active

COc1c2c(cc3c1c(=O)c1cc4ccccc4nc1n3C)OC(C)(C)[C@@H](O)[C@H]2O (racemic)
IC50 [4]: 7000 nM | IC50 (L1210 [5]): 12.5 µM

COc1c2c(cc3c1c(=O)c1cc4ccccc4nc1n3C)OC(C)(C)C=C2
IC50 [4]: 14000 nM | IC50 (L1210 [5]): 24 µM | Activity (L1210 [6]): inactive

COc1cc2c(c3c1c(=O)c1cc4ccccc4nc1n3C)[C@@H](OC(C)=O)[C@@H](OC(=O)/C=C/c1ccccc1)C(C)(C)O2 (racemic)
IC50 [4]: 320 nM | IC50 (L1210 [5]): 2.1 µM | Activity (L1210 [6]): 73% | Activity [7]: Active

COc1cc2c(c3c1c(=O)c1cc4ccccc4cc1n3C)[C@@H](OC(C)=O)[C@@H](OC(C)=O)C(C)(C)O2 (racemic)
Tmax [2]: 2 h | T1/2 [3]: 30 min | IC50 [4]: 100 nM | Activity (L1210 [6]): 73% | Activity [7]: Active

COc1cc2c(c3c1c(=O)c1cc4ccccc4nc1n3C)[C@@H](OC(=O)/C=C/c1ccccc1)[C@@H](OC(=O)/C=C/c1ccccc1)C(C)(C)O2 (racemic)
IC50 [4]: 540 nM | IC50 (L1210 [5]): 5 µM

COc1ccc(/C=C/C(=O)O[C@@H]2c3c(cc(OC)c4c(=O)c5cc6ccccc6nc5n(C)c34)OC(C)(C)[C@@H]2OC(=O)/C=C/c2ccc(OC)cc2)cc1 (racemic)
IC50 [4]: 370 nM | IC50 (L1210 [5]): 9.6 µM | Activity (L1210 [6]): 70% | Activity [7]: Active

COc1cc2c(c3c1c(=O)c1cc4ccccc4cc1n3C)C(OC(C)=O)C(OC(C)=O)C(C)(C)O2 (single isomer, unassigned; (+))
T1/2 [3]: 20 min

COc1cc2c(c3c1c(=O)c1cc4ccccc4nc1n3C)[C@H](OC(C)=O)[C@H](OC(C)=O)C(C)(C)O2
Tmax [2]: 3 h | TGI (MC-38): Active | T1/2 [3]: 90 min | IC50 [4]: 35 nM | IC50 (L1210 [5]): 0.21 µM | Activity [7]: Active

COc1cc2c(c3c1c(=O)c1cc4ccccc4nc1n3C)[C@@H](O)[C@@H](O)C(C)(C)O2 (racemic)
IC50 (L1210 [5]): 5.1 µM

COc1cc2c(c3c1c(=O)c1cc4ccccc4nc1n3C)[C@@H](OC(=O)/C=C/c1ccc(C(F)(F)F)cc1)[C@@H](OC(=O)/C=C/c1ccc(C(F)(F)F)cc1)C(C)(C)O2 (racemic)
IC50 [4]: 420 nM | IC50 (L1210 [5]): 9.1 µM | Activity (L1210 [8]): 60% | Activity [7]: Active

COc1cc2c(c3c1c(=O)c1cc4ccccc4nc1n3C)C=CC(C)(C)O2
IC50 [4]: 3700 nM | IC50 (L1210 [5]): 11 µM | Activity (L1210 [6]): inactive

COc1cc2c(c3c1c(=O)c1cc4ccccc4nc1n3C)C(OC(C)=O)C(OC(C)=O)C(C)(C)O2 (racemic)
Activity [9]: Active | inhibition in vivo at 4 mg/kg (MC-38; C38, 288 h, read-out: TGI): 95% | IC50 [4]: 37 nM | IC50 (L1210 [5]): 0.2 µM | Activity (L1210 [6]): 68% | Activity [7]: Active

COc1cc2c(c3c1c(=O)c1ccccc1n3C)C=CC(C)(C)O2 [ACRONINE]
IC50 [4]: 3700 nM

COc1cc2c(c3c1c(=O)c1cc4ccccc4nc1n3C)[C@H]1OC(=O)O[C@H]1C(C)(C)O2 (racemic)
IC50 [4]: 41 nM | IC50 (L1210 [5]): 0.12 µM | Activity (L1210 [6]): 76% | Activity [7]: Active

COc1cc2c(c3c1c(=O)c1cc4ccccc4nc1n3C)[C@@H](OC(C)=O)[C@@H](OC(C)=O)C(C)(C)O2
Tmax [2]: 3 h | TGI (MC-38): inactive | T1/2 [3]: 60 min | IC50 [4]: 110 nM | IC50 (L1210 [5]): 0.19 µM | Activity [7]: Active

COc1c2c(cc3c1c(=O)c1cc4ccccc4nc1n3C)OC(C)(C)[C@H]1OC(=O)O[C@@H]21 (racemic)
IC50 [4]: 12000 nM | IC50 (L1210 [5]): 20 µM | Activity (L1210 [6]): 68% | Activity [7]: Active

COc1ccc(/C=C/C(=O)O[C@@H]2[C@H](OC(C)=O)c3c(cc(OC)c4c(=O)c5cc6ccccc6nc5n(C)c34)OC2(C)C)cc1 (racemic)
IC50 [4]: 470 nM | IC50 (L1210 [5]): 2.9 µM | Activity (L1210 [6]): 70% | Activity [7]: inactive

COc1cc2c(c3c1c(=O)c1cc4ccccc4nc1n3C)[C@@H](O)[C@@H](OC(=O)/C=C/c1ccccc1)C(C)(C)O2 (racemic)
Tmax [2]: 3 h | T1/2 [3]: 45 min | IC50 [4]: 30 nM | IC50 (L1210 [5]): 0.11 µM | Activity (L1210 [8]): 66% | Activity [7]: Active

COc1cc2c(c3c1c(=O)c1cc4ccccc4nc1n3C)[C@@H](OC(C)=O)[C@@H](OC(=O)/C=C/c1ccc(C(F)(F)F)cc1)C(C)(C)O2 (racemic)
IC50 [4]: 390 nM | IC50 (L1210 [5]): 3.8 µM | Activity [7]: Active | Activity (L1210 [10]): 73%

COc1c2c(cc3c1c(=O)c1cc4ccccc4nc1n3C)OC(C)(C)[C@@H](OC(C)=O)[C@H]2OC(C)=O (racemic)
IC50 [4]: 8800 nM | IC50 (L1210 [5]): 10.3 µM | Activity [7]: inactive

COc1cc2c(c3c1c(=O)c1cc4ccccc4cc1n3C)C(OC(C)=O)C(OC(C)=O)C(C)(C)O2 (single isomer, unassigned; (-))
T1/2 [3]: 20 min

COc1ccc(/C=C/C(=O)O[C@@H]2[C@H](O)c3c(cc(OC)c4c(=O)c5cc6ccccc6nc5n(C)c34)OC2(C)C)cc1 (racemic)
IC50 [4]: 23 nM | IC50 (L1210 [5]): 0.29 µM | Activity (L1210 [6]): 76% | Activity [7]: Active
